Reference: ChEMBL document CHEMBL1123247, “Nucleoside conjugates. 7. Synthesis and antitumor activity of 1-beta-D-arabinofuranosylcytosine conjugates of ether lipids” (J Med Chem, 1986)

Experiments:
P388 [1] = assay: Antitumor activity was determined against the ip implanted P388 leukemia in mice by 45-day survivors in mice at 60 mg/kg (treatment of 1-5qd schedule) dosage; type: functional, Mus musculus; settings: route intraperitoneal
Summary of the method: (§1)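 DBA/2J mice, 23-33 g, in groups of 6, were inoculated ip with 1×10^6 P388 cells on day 0. Dosing was ip from 24 h on the stated schedules, in 0.9% NaCl with 0.5% Tween-80 (sonicated solution or suspension). Survival was followed daily until death or 45 days. Median T/C was calculated from survivors per NCI protocols, with ILS = (T/C − 1) × 100.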

L1210 [2] = assay: Antitumor activity was determined against the ic implanted L1210 lymphoid leukemia in mice by percent increase in life span at 500 mg/kg (treatment of 1qd schedule) dosage
P388 [3] = assay: Antitumor activity was determined against the ip implanted P388 leukemia in mice by percent median survival rate (treated/control) at 133 mg/kg (treatment of 1,5,9qd schedule) dosage; Range is >45.0/11.0; settings: route intraperitoneal
L1210 [4] = assay: Antitumor activity against ic implanted L1210 lymphoid leukemia in mice expressed as active dose range (1 qd treatment schedule) required to produce increase in life span by >25% was determined; Range is 200-500
HL-60 = assay: Compound was tested for the inhibition of human HL60 Leukemia; type: functional, cell-based
Summary of the method: (§2)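 Human leukemia and solid tumor cells in culture were exposed to compound for 48 h. Viability was scored by trypan blue dye exclusion. IC50 (50% inhibition) was estimated from response curves of three separate experiments.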

L1210 [5] = assay: Antitumor activity was determined against the ic implanted L1210 lymphoid leukemia in mice by range in survival days at 100 mg/kg (treatment of 1-9qd schedule) dosage; Range is 11-18; type: functional, Mus musculus
L1210 [6] = assay: Antitumor activity against ic implanted L1210 lymphoid leukemia in mice expressed as active dose range (1-9qd treatment schedule) required to produce increase in life span by >25% was determined; Range is 100-300; type: functional, Mus musculus
Summary of the method: (§3)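 DBA/2J mice, groups of 6 (26-32 g), got 1 × 10^5 L1210 cells ic on day 0. Dosing was ip starting 24 h later, as a sonicated solution or suspension in 0.9% NaCl with 0.5% Tween-80, over a wide dose range. Mice were followed daily until death. Median survival T/C was taken from survivors per NCI protocols, and ILS = (T/C − 1) × 100. Active range means doses giving ILS ≥25%; optimal dose means greatest ILS.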

L1210 [7] = assay: Antitumor activity against ip implanted L1210 leukemia in mice expressed as active dose range (1-5qd treatment schedule) required to produce increase in life span by >25% was determined; Range is 5-350; type: functional, Mus musculus
Summary of the method: (§4)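 DBA/2J mice, groups of 6 (23-28 g), were inoculated ip with 1 × 10^6 L1210 cells on day 0. Dosing was ip from 24 h, in 0.9% NaCl with 0.5% Tween-80 (sonicated solution or suspension). Mice were observed daily until death or day 45. Median survival T/C followed NCI protocols, and ILS = (T/C − 1) × 100. Active range means doses giving ILS ≥25%; optimal dose means greatest ILS.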

P388 [8] = assay: Antitumor activity was determined against the ip implanted P388 leukemia in mice by percent median survival rate (treated/control) at 200 mg/kg (treatment of 1-5qd schedule) dosage; 23.0/11.0; type: functional, Mus musculus; settings: route intraperitoneal
P388 [9] = assay: Antitumor activity was determined against the ip implanted P388 leukemia in mice by change in […] at 200 mg/kg (treatment of 1-5qd schedule) dosage; type: functional, Mus musculus; settings: route intraperitoneal
Summary of the method: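 P388 leukemia, 1×10^6 cells implanted ip on day 0 into DBA/2J mice, groups of 6 (wt 23-33 g). Dosing ip started 24 h post-inoculation, vehicle 0.9% NaCl containing 0.5% Tween-80. Animals were observed daily until death or 45 days. Outputs were weight change, median survival T/C from survivors per NCI protocols, and %ILS = (T/C − 1) × 100.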

[10] = test system: Small cell lung cancer cell line; assay: Compound was tested for the inhibition of small cell lung cancer; type: functional, cell-based; settings: Homo sapiens; summary of the method: as §2
L1210 [11] = assay: Antitumor activity was determined against the ic implanted L1210 lymphoid leukemia in mice by median survival time at 300 mg/kg (treatment of 1-5qd schedule) dosage; 16.0/7.0
L1210 [12] = assay: Antitumor activity was determined against the ip implanted L1210 leukemia in mice by change in […] at 100 mg/kg (treatment of 1-5qd schedule) dosage; type: functional, Mus musculus; settings: route intraperitoneal
Summary of the method: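 DBA/2J mice, 6 per group (wt 23-28 g), inoculated ip with 1×10^6 L1210 cells on day 0. Treatment was given ip in 0.9% NaCl with 0.5% Tween-80, starting 24 h later. Weight change was taken on day 8. Mice were observed daily until death or 45 days. Median survival T/C and %ILS = (T/C − 1) × 100 came from survivors per NCI protocols, and 45-day survivors were counted.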

P388 [13] = assay: Antitumor activity was determined against the ip implanted P388 leukemia in mice by range in survival days at 60 mg/kg (1-5qd treatment schedule) dosage; 21-24; type: functional, Mus musculus; settings: route intraperitoneal
L1210 [14] = assay: Antitumor activity was determined against the ic implanted L1210 lymphoid leukemia in mice by range in survival days at 80 mg/kg (1-5qd treatment schedule) dosage; Range is 11-24; type: functional, Mus musculus
L1210 [15] = assay: Antitumor activity against the ic implanted L1210 lymphoid leukemia in mice (1,5,9qd treatment schedule) required to produce greatest increase in life span was determined; type: functional, Mus musculus; summary of the method: as §3
L1210 [16] = assay: Antitumor activity against ic implanted L1210 lymphoid leukemia in mice expressed as active dose range (1,5,9qd treatment schedule) required to produce increase in life span by >25% was determined; Range 67-133; type: functional, Mus musculus; summary of the method: as §3
L1210 [17] = assay: Antitumor activity against ic implanted L1210 lymphoid leukemia in mice expressed as active dose range (1 qd treatment schedule) required to produce increase in life span by >25% was determined; Range is 200-400; type: functional, Mus musculus; summary of the method: as §3
L1210 [18] = assay: Antitumor activity against ip implanted L1210 leukemia in mice expressed as active dose range (1-5qd treatment schedule) required to produce increase in life span by >25% was determined; Range is 10-80; type: functional, Mus musculus; summary of the method: as §4
L1210 [19] = assay: Antitumor activity was determined against the ic implanted L1210 lymphoid leukemia in mice by percent increase in life span at 300 mg/kg (1 qd treatment schedule) dosage; type: functional, Mus musculus; summary of the method: as §3
L1210 [20] = assay: Antitumor activity was determined against the ip implanted L1210 leukemia in mice by percent increase in life span at 300 mg/kg (treatment of 1qd schedule) dosage; type: functional, Mus musculus; settings: route intraperitoneal
Summary of the method: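 DBA/2J mice in groups of 6 (wt 23-28 g) were inoculated ip with 1×10^6 L1210 cells on day 0. Dosing was ip from 24 h, in 0.9% NaCl with 0.5% Tween-80 (conjugates sonicated), across a range of doses. Mice were observed daily until death or 45 days. Median T/C was computed from survivors per NCI protocols, and ILS = (T/C − 1)×100.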

P388 [21] = assay: Antitumor activity was determined against the ip implanted P388 leukemia in mice by percent increase in life span at 500 mg/kg (1 qd treatment schedule) dosage; type: functional, Mus musculus; settings: route intraperitoneal; summary of the method: as §1

## CCCCCCCCCCCCCCCCOCC(COP(=O)(O)OP(=O)(O)OC[C@H]1O[C@@H](n2ccc(N)nc2=O)[C@@H](O)[C@@H]1O)OC(=O)CCCCCCCCCCCCCCC (mixture of isomers)
P388 [1]
  Survivors: 6
L1210 [2]
  ILS: 229
P388 [3]
  T/C: >45%
L1210 [4]
  Active dose range: 200 mg/kg/day

## Nc1ccn([C@@H]2O[C@H](CO)[C@@H](O)[C@@H]2O)c(=O)n1 [CYTARABINE]
HL-60
  IC50: 130 nM
L1210 [5]
  Range: 11
L1210 [6]
  Active dose range: 100 mg/kg/day
L1210 [7]
  Active dose range: 5 mg/kg/day
P388 [8]
  T/C: 23%
P388 [9]
  Weight change: -3.62 g mouse-1
[10]
  IC50: > 100000 nM
L1210 [11]
  median survival time: 16 days

## CCCCCCCCCCCCCCCCCCOCC(COP(=O)(O)OP(=O)(O)OC[C@H]1O[C@@H](n2ccc(N)nc2=O)[C@@H](O)[C@@H]1O)OC(=O)CCCCCCCCCCCCCCC (mixture of isomers)
L1210 [12]
  Weight change: -0.95 g mouse-1
P388 [13]
  Range: 21

## CCCCCCCCCCCCCCCC(=O)OC[C@H](COP(=O)(O)OP(=O)(O)OC[C@H]1O[C@@H](n2ccc(N)nc2=O)[C@@H](O)[C@@H]1O)OC(=O)CCCCCCCCCCCCCCC
L1210 [14]
  Range: 11
L1210 [15]
  Optimal dose: 133 mg
L1210 [16]
  Active dose range: 67 mg/kg/day
L1210 [17]
  Active dose range: 200 mg/kg/day
L1210 [18]
  Active dose range: 10 mg/kg/day
L1210 [19]
  ILS: 200
L1210 [20]
  ILS: 215
P388 [21]
  ILS: >309
